# The source made the active and inactive calls. The rule behind the calls is not given here.
# Columns and labels:
# [1] = molecular target: T1, Nuclear factor erythroid 2-related factor 2 (Rattus norvegicus) (UniProt O54968); assay: Induction of MPP+ induced Nrf2 nuclear translocation in rat PC12 cells at 100 nM incubated for 24 hrs by Western blot analysis; format: cell-based; conditions: PC-12, filed as activator
# T1 sequence (whole entry): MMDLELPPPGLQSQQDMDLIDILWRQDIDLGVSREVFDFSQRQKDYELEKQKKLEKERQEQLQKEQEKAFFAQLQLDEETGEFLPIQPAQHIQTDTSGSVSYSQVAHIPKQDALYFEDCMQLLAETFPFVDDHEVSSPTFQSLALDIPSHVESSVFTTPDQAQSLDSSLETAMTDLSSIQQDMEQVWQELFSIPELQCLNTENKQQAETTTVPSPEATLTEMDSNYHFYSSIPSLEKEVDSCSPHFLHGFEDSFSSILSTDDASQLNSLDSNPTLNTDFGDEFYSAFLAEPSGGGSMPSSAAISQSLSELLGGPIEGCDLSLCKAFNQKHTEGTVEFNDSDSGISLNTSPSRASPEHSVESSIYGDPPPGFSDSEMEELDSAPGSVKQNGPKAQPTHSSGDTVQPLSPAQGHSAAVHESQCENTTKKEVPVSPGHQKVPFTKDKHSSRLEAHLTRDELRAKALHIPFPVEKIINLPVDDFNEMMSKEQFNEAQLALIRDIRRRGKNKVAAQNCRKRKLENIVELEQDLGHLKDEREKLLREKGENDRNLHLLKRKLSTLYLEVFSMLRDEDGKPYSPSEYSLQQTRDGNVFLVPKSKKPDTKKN
# Method in brief: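 PC12 cells were incubated 24 h with MPP+ (25 μM) with or without compound (100 nM). Nuclear extracts (30 μg) were run on 10% SDS-PAGE and immunoblotted for Nrf2, with histone H3 as nuclear marker and ECL detection.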
# PC-12 = assay: Upregulation of GSTA-2 expression in MPP+ induced rat PC-12 cells at 100 nM pretreated with compound for 24 hrs followed by MPP+ stimulation and measured after 6 hrs; format: functional, cell-based; conditions: time 30.0 hrs
# Method in brief: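 PC12 cells pretreated 24 h with compound, then exposed to 25 μM MPP+ for 6 h. mRNA quantified by real-time PCR (95 °C 3 min, then 40 cycles of 95 °C 10 s and 62 °C 30 s), samples in triplicate. Values normalized to β-actin, expressed as 2^-ΔΔCt with untreated cells set to 1.0. n = 3.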
smiles,measurement,setting,value
C#CCSC[C@H]1NC(=O)[C@H](Cc2ccc(OC(C)=O)c(OC(C)=O)c2)NC1=O,Activity,[1],Active
same,Activity,PC-12,Active
